The results in this text go back to ChEMBL document CHEMBL4219224, “Structure based drug design and in vitro metabolism study: Discovery of N-(4-methylthiophenyl)-N,2-dimethyl-cyclopenta[d]pyrimidine as a potent microtubule targeting agent” (Bioorg Med Chem, 2018).

The subject of one data set is MDA-MB-435 (human). The data set can be described thus: Antiproliferative activity against human MDA-MB-435 cells by SRB assay. (In general: The SRB assay estimates cell density from bound dye.)
Data set [1] in a line: Induction of microtubule depolymerization in rat A10 cells by indirect immunofluorescence method. It counts as cell-based. The method in brief:
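A-10 cells, which arrest in interphase, used to score loss of interphase microtubules. EC50 values calculated per an earlier method, minimum of three independent experiments.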

For data set [2], the system named is HeLa. Description: Resistance index, ratio of IC50 for human HeLa cells expressing wild type beta3 tubulin to IC50 for human HeLa cells. The data set is classed as functional. The method in brief: (§1)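 Antiproliferative IC50 by SRB assay (cellular protein) in each isogenic pair: SK-OV-3 parental versus Pgp-expressing, and parental HeLa versus wild-type βIII-tubulin-expressing HeLa. Rr is the IC50 ratio of the modified line to the parental line. At least three independent experiments, each in triplicate, mean ± SD.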

The species named for data set [3] is Bos taurus. Description: Inhibition of [3H]colchicine binding to bovine brain tubulin at 1 uM measured after 10 mins by scintillation counting method relative to control. The method in brief: (§2)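 Reactions of 0.1 mL held 1.0 μM bovine brain tubulin, 5.0 μM [3H]colchicine, inhibitor at 1.0 or 5.0 μM, colchicine-binding stabilizing components and 5% DMSO, assembled on ice with tubulin added last. Incubated 10 min at 37 °C, stopped with ice water, filtered through DEAE-cellulose filters. Bound radiolabel counted by scintillation.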

Data set [4] concerns HeLa. Description: Antiproliferative activity against human HeLa cells expressing wild type beta3 tubulin by SRB assay. The data set is classed as functional, cell-based.
The subject of a further data set is SK-OV-3. Description: Antiproliferative activity against human SKOV3 cells by SRB assay. It counts as functional, cell-based.
A short description of data set [5]: Retention time of the compound in human liver microsomes at 20 uM by LC-MS/MS analysis. It counts as ADME, microsome. The gist of the method:
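Human liver microsomes (both genders; 1.0 mg/mL) in 100 mM PBS pH 7.4 with 3 mM MgCl2 and 10 mM NADPH, preincubated at 37 °C. Reaction started with compound at 20 μM final (from DMSO stock); propranolol 5 μM as control. Aliquots at 0 and 60 min quenched in ice-cold ACN. Analysed by LC/MS/MS on a C18 column, 5–75% B gradient over 30 min, ESI.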

The nature of data set [6]: Antiproliferative activity against human SKOV3-MDR1-M6/6 cells by SRB assay. The data set is classed as functional.
Data set [7] in a line: Resistance index, ratio of IC50 for human SKOV3-MDR1-M6/6 cells to IC50 for human SKOV3 cells. It counts as functional. The gist of the method:
as §1

Data set [8] is described as follows: Inhibition of bovine brain tubulin polymerization assessed as reduction in tubulin assembly pretreated for 15 mins followed by GTP addition by spectrophotometric method. Further details: species or system Bos taurus. The method in brief: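 Placed on ice, then 0.4 mM GTP (final) added. Turbidity read at 350 nm after a jump from 0 °C to 30 °C.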
The species named for data set [9] is Bos taurus. The data set can be described thus: Inhibition of [3H]colchicine binding to bovine brain tubulin at 5 uM measured after 10 mins by scintillation counting method relative to control. The gist of the method:
as §2

The subject of data set [10] is HeLa. Description: Antiproliferative activity against human HeLa cells by SRB assay. It counts as functional, cell-based.

The structures appear in SMILES notation.

Regarding `Cc1nc2c(c(N(C)c3ccc(O)cc3)n1)CCC2`, half-maximal inhibition in the data set on MDA-MB-435 (human) (IC50) required 405 nM. For the same compound, in data set [1], the response was half-maximal at 5560 nM (EC50).
Regarding `Cc1nc2c(c(N(C)c3ccc([S+](C)[O-])cc3)n1)CCC2` (configuration not stated), the “Ratio IC50” value in the data set on HeLa [2] is recorded as 1.5; in data set [7], 1.6. Besides, the inhibition (commonly the change of the read-out against control, counted positive when it falls) in the data set listed under Bos taurus [3] was 79%; in the data set filed under Bos taurus [9], 93%. Further, the 50% inhibitory concentration (IC50) – broadly, the concentration that gives 50% inhibition – with HeLa [4] worked out at 10 nM; with SK-OV-3, 12.6 nM; with MDA-MB-435 (human), 7.9 nM; in data set [6], 19.9 nM; in data set [8], 1100 nM; with HeLa [10], 6.8 nM. The compound further gave a Retention_time in data set [5] of 7.9 min. Also, the midpoint of the response in data set [1], the EC50, lay at 31 nM.
As for `CNc1ccc(N(C)c2nc(C)nc3c2CCC3)cc1`, the “Ratio IC50” value with HeLa [2] was 0.6; in [7] it was 1.4. In addition, the IC50 in the data set on SK-OV-3 was determined as 36.3 nM; in the data set on MDA-MB-435 (human), 20 nM; in data set [6] it was 49.7 nM; in the data set on HeLa [10], 31 nM. Further, in [1], it took 45 nM to reach a half-maximal effect (EC50).
Regarding `COc1ccc([C@@H](C)N(C)c2nc(C)nc3c2CCC3)cc1`, in data set [1], the EC50 (in general, the concentration giving half of the maximal effect) was above 10000 nM.
On the same count and under the same terms, under `COc1ccc([C@H](C)N(C)c2nc(C)nc3c2CCC3)cc1` stands above 10000 nM.
With `COc1ccc(N(C)c2nc(C)nc3c2CCC3)cc1`, the inhibition worked out at 70% in the data set listed under Bos taurus [3] and 92% in the data set filed under Bos taurus [9]. Further, the IC50 in the data set with HeLa [4] is 9.6 nM; in data set [6] it was 16.4 nM; in [8] it was 1600 nM; with HeLa [10], 12 nM. In addition, in data set [1], a half-maximal effect (EC50) was put at 26 nM.
For `Cc1nc2c(c(N(C)c3ccc(N)cc3)n1)CCC2`, the IC50 in the data set with MDA-MB-435 (human) turned out to be 1220 nM. Moreover, the EC50 in data set [1] stood at 5120 nM.
For `COc1ccc(CN(C)c2nc(C)nc3c2CCC3)cc1` the same measures were 450 nM and above 10000 nM.
On to `Cc1nc2c(c(N(C)c3ccc(N(C)C)cc3)n1)CCC2`, for which the figures for the “Ratio IC50” value (with HeLa [2]; in data set [7]) were 0.9 and 1.7, respectively. Moreover, the results for the inhibition in the data set listed under Bos taurus [3] and in the data set filed under Bos taurus [9] were 65% and 85%, respectively. The IC50 with HeLa [4] was determined as 9.8 nM; in the data set on SK-OV-3 it was 13 nM; with MDA-MB-435 (human), 8.2 nM; in [6], 22.6 nM; in [8], 1200 nM; in the data set with HeLa [10], 11.3 nM. The compound also came in with an EC50 in data set [1] of 40 nM.
In the case of `Cc1nc2c(c(N(C)c3ccc4c(c3)CCO4)n1)CCC2`, the “Ratio IC50” value in the data set on HeLa [2] came to 0.9; in data set [7], 1.6. In addition, the inhibition in the data set listed under Bos taurus [3] came out at 64%; in the data set filed under Bos taurus [9], 85%. For the same compound, the IC50 was determined as 15.1 nM in the data set on HeLa [4]; 18.7 nM with SK-OV-3; 12.1 nM with MDA-MB-435 (human); 29.8 nM in data set [6]; 1200 nM in [8]; 16 nM in the data set on HeLa [10]. Also, the EC50 in data set [1] was determined as 70 nM.
With `COc1ccc(/C=C\c2cc(OC)c(OC)c(OC)c2)cc1O` [COMBRETASTATIN A4], the IC50 in the data set on MDA-MB-435 (human) turned out to be 3.4 nM; in [6], 6.6 nM. In [1], this compound had an EC50 of 13 nM.
With `Cc1nc2c(c(N(C)c3ccc(S(C)(=O)=O)cc3)n1)CCC2`, the Retention_time in data set [5] stood at 9.6 min. In addition, the concentration for a half-maximal effect (EC50) in data set [1] was above 10000 nM.
Regarding `COc1ccc(N(C)c2nc(C)nc3c2CCC3)cc1C`, the figures for the “Ratio IC50” value (in the data set with HeLa [2]; in data set [7]) were 0.9 and 2, respectively. For the same compound, the inhibition in the data set filed under Bos taurus [3] is 59%; in the data set listed under Bos taurus [9], 83%. The IC50 in the data set on HeLa [4] is 20.6 nM; with SK-OV-3, 23.9 nM; in the data set on MDA-MB-435 (human), 18.4 nM; in data set [6] it was 47.5 nM; in data set [8], 1100 nM; in the data set with HeLa [10], 22.8 nM. In addition, in data set [1], the response was half-maximal at 56 nM (EC50).
